Laboratory results as given in ChEMBL document CHEMBL1938381, “Design, synthesis, and structure-activity relationship studies of conformationally restricted mutilin 14-carbamates” (2012).
In brackets after ≈: the same amount, converted by molar mass.

Assays:
Assay type in all cases: functional
Staphylococcus aureus [1] = assay: Antibacterial activity against methicillin-susceptible Staphylococcus aureus by agar microdilution method
Procedure, shortened: (§1)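 MIC by agar microdilution following NCCLS standard M7-A6 (2003), tested against clinical isolates: MRSA n = 6, MRSE n = 5, MSSA n = 5, MSSE n = 5; values given as a single MIC or a range across isolates.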

[2] = tested on: Staphylococcus epidermidis; assay: Antibacterial activity against methicillin-resistant Staphylococcus epidermidis by agar microdilution method; procedure, shortened: as §1
[3] = tested on: Staphylococcus epidermidis; assay: Antibacterial activity against methicillin-susceptible Staphylococcus epidermidis by agar microdilution method; procedure, shortened: as §1
Staphylococcus aureus [4] = assay: Antibacterial activity against methicillin-resistant Staphylococcus aureus by agar microdilution method; procedure, shortened: as §1
Streptococcus pneumoniae = assay: Antibacterial activity against Streptococcus pneumoniae by agar microdilution method
Procedure, shortened: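 MIC read by agar microdilution following NCCLS standard M7-A6 (2003), against a panel of 3 Streptococcus pneumoniae clinical isolates. Values in µg/mL, given as a range where the isolates differed.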

SMILES	MIC (Staphylococcus aureus [1]) [µg/mL]	MIC [2] [µg/mL]	MIC [3] [µg/mL]	MIC (Staphylococcus aureus [4]) [µg/mL]	MIC (Streptococcus pneumoniae) [µg/mL]
C=C[C@]1(C)C[C@@H](OC(=O)N2Cc3cc(NC(=O)C(F)(F)F)ccc3C2=O)[C@]2(C)[C@H](C)CC[C@]3(CCC(=O)[C@H]32)[C@@H](C)[C@@H]1O	2 (≈ 3.39 µM)	2 (≈ 3.39 µM)	2 (≈ 3.39 µM)	2 (≈ 3.39 µM)	4 (≈ 6.77 µM)
C=C[C@]1(C)C[C@@H](OC(=O)N2Cc3ccc(NC(=O)CN4CCOCC4)cc3C2=O)[C@]2(C)[C@H](C)CC[C@]3(CCC(=O)[C@H]32)[C@@H](C)[C@@H]1O	0.5 (≈ 0.804 µM)	1 (≈ 1.61 µM)	0.5 (≈ 0.804 µM)	0.5 (≈ 0.804 µM)	1 (≈ 1.61 µM)
C=C[C@]1(C)C[C@@H](OC(=O)N2Cc3ccc(NC(=O)CN4CCN(CCO)CC4)cc3C2=O)[C@]2(C)[C@H](C)CC[C@]3(CCC(=O)[C@H]32)[C@@H](C)[C@@H]1O	0.5 (≈ 0.752 µM)	0.25 (≈ 0.376 µM)	0.25 (≈ 0.376 µM)	0.5 (≈ 0.752 µM)	0.5 (≈ 0.752 µM)
C=C[C@]1(C)C[C@@H](OC(=O)N2Cc3cc(N4CCOCC4)ccc3C2=O)[C@]2(C)[C@H](C)CC[C@]3(CCC(=O)[C@H]32)[C@@H](C)[C@@H]1O	0.5 (≈ 0.885 µM)	0.5 (≈ 0.885 µM)	0.5 (≈ 0.885 µM)	0.5 (≈ 0.885 µM)	0.5 (≈ 0.885 µM)
C=C[C@]1(C)C[C@@H](OC(=O)N2Cc3c(OC)cccc3C2=O)[C@]2(C)[C@H](C)CC[C@]3(CCC(=O)[C@H]32)[C@@H](C)[C@@H]1O	2 (≈ 3.92 µM)	2 (≈ 3.92 µM)	2 (≈ 3.92 µM)	2 (≈ 3.92 µM)	4 (≈ 7.85 µM)
C=C[C@]1(C)C[C@@H](OC(=O)N2Cc3ccc(N)cc3C2=O)[C@]2(C)[C@H](C)CC[C@]3(CCC(=O)[C@H]32)[C@@H](C)[C@@H]1O	0.0625 (≈ 0.126 µM)	0.0625 (≈ 0.126 µM)	0.0625 (≈ 0.126 µM)	0.0625 (≈ 0.126 µM)	0.0625 (≈ 0.126 µM)
C=C[C@]1(C)C[C@@H](OC(=O)CS[C@@H]2C[C@H]3CC[C@@H](C2)N3C)[C@]2(C)[C@H](C)CC[C@]3(CCC(=O)[C@H]32)[C@@H](C)[C@@H]1O [RETAPAMULIN]	0.0625 (≈ 0.121 µM)	0.125 (≈ 0.241 µM)	0.0625 (≈ 0.121 µM)	0.125 (≈ 0.241 µM)	0.0625 (≈ 0.121 µM)
C=C[C@]1(C)C[C@@H](OC(=O)N2Cc3cc(N4CCCCC4)ccc3C2=O)[C@]2(C)[C@H](C)CC[C@]3(CCC(=O)[C@H]32)[C@@H](C)[C@@H]1O	2 (≈ 3.55 µM)	2 (≈ 3.55 µM)	2 (≈ 3.55 µM)	2 (≈ 3.55 µM)	4 (≈ 7.11 µM)
C=C[C@]1(C)C[C@@H](OC(=O)N2CCc3cc(OCCCN4CCCCC4)ccc3C2=O)[C@]2(C)[C@H](C)CC[C@]3(CCC(=O)[C@H]32)[C@@H](C)[C@@H]1O	0.5 (≈ 0.788 µM)	0.5 (≈ 0.788 µM)	0.5 (≈ 0.788 µM)	0.5 (≈ 0.788 µM)	0.5 (≈ 0.788 µM)
C=C[C@]1(C)C[C@@H](OC(=O)N2Cc3ccc(NC(=O)CCN4CCOCC4)cc3C2=O)[C@]2(C)[C@H](C)CC[C@]3(CCC(=O)[C@H]32)[C@@H](C)[C@@H]1O	0.5 (≈ 0.786 µM)	0.25 (≈ 0.393 µM)	0.25 (≈ 0.393 µM)	0.5 (≈ 0.786 µM)	0.5 (≈ 0.786 µM)
C=C[C@]1(C)C[C@@H](OC(=O)N2CCc3ccccc3C2=O)[C@]2(C)[C@H](C)CC[C@]3(CCC(=O)[C@H]32)[C@@H](C)[C@@H]1O	0.25 (≈ 0.506 µM)	0.25 (≈ 0.506 µM)	0.25 (≈ 0.506 µM)	0.25 (≈ 0.506 µM)	0.25 (≈ 0.506 µM)
C=C[C@]1(C)C[C@@H](OC(=O)N2CCc3ccc(N)cc3C2=O)[C@]2(C)[C@H](C)CC[C@]3(CCC(=O)[C@H]32)[C@@H](C)[C@@H]1O	0.0625 (≈ 0.123 µM)	0.0625 (≈ 0.123 µM)	0.0625 (≈ 0.123 µM)	0.0625 (≈ 0.123 µM)	0.0625 (≈ 0.123 µM)
C=C[C@]1(C)C[C@@H](OC(=O)N2Cc3c(NC(=O)[C@@H](N)C(C)C)cccc3C2=O)[C@]2(C)[C@H](C)CC[C@]3(CCC(=O)[C@H]32)[C@@H](C)[C@@H]1O.Cl	0.5	0.5	0.5	0.5	0.5
C=C[C@]1(C)C[C@@H](OC(=O)N2CCc3ccc([N+](=O)[O-])cc3C2=O)[C@]2(C)[C@H](C)CC[C@]3(CCC(=O)[C@H]32)[C@@H](C)[C@@H]1O	1 (≈ 1.86 µM)	1 (≈ 1.86 µM)	1 (≈ 1.86 µM)	1 (≈ 1.86 µM)	2 (≈ 3.71 µM)
C=C[C@]1(C)C[C@@H](OC(=O)N2CCc3cc(OCCCCN4CCOCC4)ccc3C2=O)[C@]2(C)[C@H](C)CC[C@]3(CCC(=O)[C@H]32)[C@@H](C)[C@@H]1O	0.5 (≈ 0.768 µM)	0.5 (≈ 0.768 µM)	0.5 (≈ 0.768 µM)	0.5 (≈ 0.768 µM)	0.5 (≈ 0.768 µM)
C=C[C@]1(C)C[C@@H](OC(=O)N2CCc3cc(OC)ccc3C2=O)[C@]2(C)[C@H](C)CC[C@]3(CCC(=O)[C@H]32)[C@@H](C)[C@@H]1O	1 (≈ 1.91 µM)	0.5 (≈ 0.955 µM)	1 (≈ 1.91 µM)	2 (≈ 3.82 µM)	2 (≈ 3.82 µM)
C=C[C@]1(C)C[C@@H](OC(=O)N2CCc3cc(OCCN4CCN(C)CC4)ccc3C2=O)[C@]2(C)[C@H](C)CC[C@]3(CCC(=O)[C@H]32)[C@@H](C)[C@@H]1O	0.5 (≈ 0.786 µM)	0.5 (≈ 0.786 µM)	0.5 (≈ 0.786 µM)	0.5 (≈ 0.786 µM)	0.5 (≈ 0.786 µM)
